Key:
Felis catus [1] = assay: Dose required to reduce sympathetic nerve discharge in cat following intravenous administration; assay type: functional
Method in brief: (§1)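 Mongrel cats (2.5-4.0 kg) anaesthetised with chloralose 80 mg/kg iv, in a stereotaxic frame, femoral artery and vein cannulated. SND was quantified by cumulative integration of slow waves, with a 1 h equilibration and baseline taken over the last 10 min. Cumulative iv doses of 0.01, 0.03, 0.1, 0.3 and 1.0 mg/kg were given every 20 min, each read 15-20 min post-dose. ED50 is the dose reducing SND to 50% of pretreatment (95% CI). Maximum decrease at 1 mg/kg is given as % control ±SEM.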

Mus musculus [2] = assay: Maximum obtainable hypothermic effect up to 30 mg/kg dose in mice expressed as temperature decrease in degree Centigrade; assay type: functional
Method in brief: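 Mice (Charles River, 18–22 g) dosed sc in 0.1 mL at doses up to 30 mg/kg. Rectal temperature measured 20 min after injection. The mean maximum temperature drop at 20 min is recorded as a crude index of efficacy.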

Mus musculus [3] = assay: Dose required to obtain hypothermic effect in mice following subcutaneous administration; assay type: functional; conditions: sc
Method in brief: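 Charles River mice (18–22 g), housed singly, given 0.1-mL sc injections at doses spaced in half-log intervals. Rectal temperature read 20 min after injection. Responders were those of four mice per dose that dropped >1.1 °C. ED50 by Spearman–Karber, with 95% confidence intervals.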

[4] = Dose to reduce neuronal firing against 5-HT cells in rats (iv); assay type: functional; conditions: Rattus norvegicus
Method in brief: (§2)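 Male Sprague-Dawley rats (250-350 g) anaesthetised with chloral hydrate 400 mg/kg. Extracellular single-unit firing was recorded by glass microelectrode (pontamine sky blue in 2 M NaCl) from 5-HT cells in dorsal raphe or DA cells in substantia nigra pars compacta, with drug given iv. Cell sites were confirmed histologically by dye mark. ED50 is the dose inhibiting firing by 50%, in µg/kg ±SEM, with n animals.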

Felis catus [5] = assay: (§3) Maximum decrease in sympathetic nerve discharge(SND) observed at 1 mg/kg dose in cat; assay type: functional; set-up: scale not given: the % may be the effect or the level left
Method in brief: (§4)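 Chloralose-anesthetized mongrel cats (80 mg/kg iv), stereotaxic, femoral cannulation. SND integrated cumulatively; pretreatment value averaged over the last 10 min of a 1 h equilibration. Cumulative iv dosing from 0.01 up to 1.0 mg/kg every 20 min, read 15–20 min after each dose. Maximum SND decrease at 1 mg/kg expressed as % control (±SEM); n = 2–8 cats.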

[6] = Dose to reduce neuronal firing against DA cells (antagonist) in rats (iv); assay type: functional; conditions: Rattus norvegicus
D(2) dopamine receptor = D(2) dopamine receptor (Homo sapiens, UniProt P14416); assay: Displacement of [3H]U-86170 from human D2-dopamine receptor expressed in CHO K1 cells; assay type: cell-based
Sequence of D(2) dopamine receptor (P14416 whole entry): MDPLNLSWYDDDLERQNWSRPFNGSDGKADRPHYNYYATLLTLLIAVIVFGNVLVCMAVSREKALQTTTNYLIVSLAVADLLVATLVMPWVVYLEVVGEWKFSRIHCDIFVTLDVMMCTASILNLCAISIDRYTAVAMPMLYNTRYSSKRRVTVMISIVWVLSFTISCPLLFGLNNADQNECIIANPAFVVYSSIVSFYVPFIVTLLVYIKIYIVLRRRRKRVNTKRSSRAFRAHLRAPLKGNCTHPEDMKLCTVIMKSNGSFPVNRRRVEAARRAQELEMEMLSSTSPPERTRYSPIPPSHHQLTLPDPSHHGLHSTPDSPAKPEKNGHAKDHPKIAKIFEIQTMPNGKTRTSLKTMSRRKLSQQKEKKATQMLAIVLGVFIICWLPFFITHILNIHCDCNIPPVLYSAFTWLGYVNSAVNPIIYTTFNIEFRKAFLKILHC

Felis catus [7] = assay: Dose required to reduce sympathetic nerve discharge in cats following intravenous administration
Felis catus [8] = assay: as §3; assay type: functional; set-up: scale not given: the % may be the effect or the level left; method in brief: as §1; remark: listed apart in the source
Felis catus [9] = assay: Dose required to completely shut off sympathetic nerve discharge in cat following intravenous administration; assay type: functional
[10] = Dose to reduce neuronal firing against DA cells in rats (iv); assay type: functional; conditions: Rattus norvegicus; method in brief: as §2
Felis catus [11] = assay: Maximum decrease in sympathetic nerve discharge(SND) +/-SEM observed at 1 mg/kg dose in cat; assay type: functional; set-up: scale not given: the % may be the effect or the level left; method in brief: as §4

Row | Compound | ED50 (Felis catus [1]) [mg/kg] | Temperature (Mus musculus [2]) [°C] | ED50 (Mus musculus [3]) [mg/kg] | ED50 [4] [mg/kg] | Control (Felis catus [5]) [%] | ED50 [6] [mg/kg] | Ki (D(2) dopamine receptor) [nM] | ED50 (Felis catus [7]) [mg/kg] | Control (Felis catus [8]) [%] | ED50 (Felis catus [9]) [mg/kg] | ED50 [10] [mg/kg] | Control (Felis catus [11]) [%]
1 | O=C1CC2(CCCC2)CC(=O)N1CCCCN1CCN(c2ncccn2)CC1 [BUSPIRONE] | 0.08 | 1.9 | 3 | 0.0154 | 43 | 0.0113 | – | – | – | – | – | –
2 | CCCN[C@H]1CCc2ccc3[nH]c(C(N)=O)cc3c2C1 | – | 1.8 | 17.3 | – | – | – | > 1670 | – | – | – | – | –
3 | CCCN(CCCCN1C(=O)CC(C)(C)CC1=O)[C@H]1CCc2ccc3[nH]c(C(N)=O)cc3c2C1 | – | 2.2 | 4.1 | – | – | – | 914 | – | – | – | – | –
4 | CCCN(CCC)[C@H]1CCc2ccc3[nH]c(C#N)cc3c2C1 | – | 6.3 | 1.3 | – | 0 | – | 896 | 0.15 | – | – | – | –
5 | CCCN(CCCCN1C(=O)CC(C)(C)CC1=O)[C@@H]1CCc2ccc3[nH]c(C#N)cc3c2C1 | – | 6.8 | 0.13 | – | 0 | – | 44 | 0.01 | – | – | – | –
6 | CCCN(CCCCN1C(=O)CC(C)(C)CC1=O)[C@@H]1CCc2ccc3[nH]c(C(N)=O)cc3c2C1 | – | 2.8 | 9.7 | – | 22 | – | 38 | 0.41 | – | – | – | –
7 | CCCN(CC1CC1)[C@H]1CCc2ccc3[nH]c(C(N)=O)cc3c2C1 | – | 3.3 | 9.7 | – | 14 | – | > 1000 | 0.4 | – | – | – | –
8 | CCCN(CCC)[C@@H]1CCc2cccc(O)c2C1 | – | 4 | 1 | 0.0016 | – | 0.74 | – | 0.01 | 0 | – | – | –
9 | CCCN(CCC)[C@@H]1CCc2ccc3[nH]c(C#N)cc3c2C1 [U-92,016-A] | 0.017 | 7.2 | 0.04 | 0.0034 | 0 | – | 35 | – | – | 0.03 | 0.084 | –
10 | CCCN(CCCCN1C(=O)CC(C)(C)CC1=O)[C@H]1CCc2ccc3[nH]c(C#N)cc3c2C1 | – | 3.9 | 3.1 | – | – | – | > 333 | – | – | – | – | –
11 | CCCN[C@@H]1CCc2ccc3[nH]c(C(N)=O)cc3c2C1 | – | 2.4 | 2.3 | – | – | – | 857 | – | – | – | – | –
12 | CCCN(CCC)[C@@H]1CCc2ccc3[nH]c(C(N)=O)cc3c2C1 | 0.19 | 3.3 | 0.6 | > 0.1 | – | – | 215 | – | – | – | – | 0
13 | CCCN(CCC)[C@H]1CCc2ccc3[nH]c(C(N)=O)cc3c2C1 | 0.19 | 2.2 | 1 | > 0.1 | 10 | – | > 1000 | – | – | – | – | –
14 | CCCN(CC1CC1)[C@@H]1CCc2ccc3[nH]c(C(N)=O)cc3c2C1 | – | 4 | 2.3 | – | 43 | – | 389 | 0.9 | – | – | – | –

— ChEMBL document CHEMBL1126741 (J Med Chem, 1993)
